Reference: ChEMBL document CHEMBL1152539, “Synthesis and evaluation of bioactive naphthoquinones from the Brazilian medicinal plant, Tabebuia avellanedae” (Bioorg Med Chem, 2009)
pEC50, pIC50: −log10 of the molar value. Converted amounts (≈) assume the structure as drawn.

Assays:
PC-3 = assay: Antiproliferative activity against human PC3 cells after 72 hrs by trypan blue exclusion assay; type: functional, cell-based; settings: PC-3, 72 h
Method in brief: (§1)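 Cells were kept in DMEM with 10% fetal serum and exposed to four concentrations of compound for 72 h at 37 °C in humidified 5% CO₂. They were then stained with 0.25% trypan blue for 20 min, and viable cells were counted by light microscopy. IC₅₀ was derived from separate experiments run in triplicate.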

A549 = assay: Antiproliferative activity against human A549 cells after 72 hrs by trypan blue exclusion assay; type: functional, cell-based; settings: A549, 72 h; method in brief: as §1
MCF7 = assay: Antiproliferative activity against human MCF7 cells after 72 hrs by trypan blue exclusion assay; type: functional, cell-based; settings: MCF7, 72 h; method in brief: as §1
[1] = Antiproliferative activity against human Hs888Lu cells after 72 hrs by trypan blue exclusion assay; type: cell-based; method in brief: as §1
[2] = Antiproliferative activity against human SVCT-M12 cells after 72 hrs by trypan blue exclusion assay; type: cell-based; settings: SVCT-M12, 72 h; method in brief: as §1
Raji [3] = assay: Inhibition of 12-O-tetradecanoylphorbol-13-acetate-induced EBV-early antigen activation in human Raji cells assessed as EA induction at 1000 molar ratio after 48 hrs by immunofluorescence technique relative to 12-O-tetradecanoylphorbol-13-acetate; type: cell-based; settings: human gammaherpesvirus 4
Method in brief: (§2)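 Raji cells were incubated for 48 h at 37 °C in medium with n-butyric acid (4 mM), TPA (32 pmol) and graded amounts of test compound. Smears were stained for EBV-EA by indirect immunofluorescence, and positive cells were counted among at least 500 cells. Assays were run in triplicate. Activity was expressed relative to the n-butyric acid plus TPA control, set as 100%.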

Raji [4] = assay: Inhibition of 12-O-tetradecanoylphorbol-13-acetate-induced EBV-early antigen activation in human Raji cells assessed as EA induction at 500 molar ratio after 48 hrs by immunofluorescence technique relative to 12-O-tetradecanoylphorbol-13-acetate; type: cell-based; design: scale not given: the % may be the effect or the level left; settings: human gammaherpesvirus 4; method in brief: as §2
Raji [5] = assay: Inhibition of 12-O-tetradecanoylphorbol-13-acetate-induced EBV-early antigen activation in human Raji cells assessed as EA induction at 100 molar ratio after 48 hrs by immunofluorescence technique relative to 12-O-tetradecanoylphorbol-13-acetate; type: cell-based; design: scale not given: the % may be the effect or the level left; settings: human gammaherpesvirus 4; method in brief: as §2
Raji [6] = assay: Inhibition of 12-O-tetradecanoylphorbol-13-acetate-induced EBV-early antigen activation in human Raji cells assessed as EA induction at 10 molar ratio after 48 hrs by immunofluorescence technique relative to 12-O-tetradecanoylphorbol-13-acetate; type: cell-based; design: scale not given: the % may be the effect or the level left; settings: human gammaherpesvirus 4; method in brief: as §2
[7] = Inhibition of 12-O-tetradecanoylphorbol-13-acetate-induced EBV-early antigen activation in human Raji cells after 48 hrs by immunofluorescence technique; type: cell-based, human gammaherpesvirus 4; method in brief: as §2
[8] = Cytotoxicity against human Raji cells assessed as cell viability at 1000 molar ratio after 48 hrs by trypan blue staining; type: cell-based; settings: read-out: Activity
Method in brief: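 Raji cells were exposed for 48 h at 37 °C to n-butyric acid (4 mM), TPA (32 pmol) and test compound, as in the EBV-EA induction setup. Viability of the treated cells was then measured by trypan blue staining.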

Bacillus subtilis = assay: Antimicrobial activity against Bacillus subtilis NBRC3134 after 24 hrs by broth dilution method; type: functional; settings: NBRC3134, 24 h
Method in brief: (§3)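 Modified NCCLS broth dilution. A 50 µL aliquot of bacterial cells (10⁶/mL in 0.85% NaCl) was added to 1 mL Mueller-Hinton broth containing compound over a 0.1–100 range.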

Staphylococcus aureus = assay: Antimicrobial activity against Staphylococcus aureus NBRC13276 after 24 hrs by broth dilution method; type: functional; settings: NBRC13276, 24 h; method in brief: as §3
Bacillus mycoides = assay: Antimicrobial activity against Bacillus mycoides ATCC 11778 after 24 hrs by broth dilution method; type: functional; settings: ATCC 11778, 24 h; method in brief: as §3
Escherichia coli = assay: Antimicrobial activity against Escherichia coli ATCC 11775 after 24 hrs by broth dilution method; type: functional; settings: ATCC 11775, 24 h; method in brief: as §3
Pseudomonas aeruginosa = assay: Antimicrobial activity against Pseudomonas aeruginosa NBRC13275 after 24 hrs by broth dilution method; type: functional; settings: NBRC13275, 24 h; method in brief: as §3
Salmonella enteritidis = assay: Antimicrobial activity against Salmonella enteritidis OPS10 after 24 hrs by broth dilution method; type: functional, Salmonella enterica subsp. enterica serovar Enteritidis; settings: Salmonella enterica, OPS10, 24 h; method in brief: as §3
Candida albicans [9] = assay: Antimicrobial activity against Candida albicans NBRC1060 after 24 hrs by broth dilution method; type: functional; settings: NBRC1060, 24 h
Penicillium expansum [10] = assay: Antimicrobial activity against Penicillium expansum NBRC8800 after 24 hrs by broth dilution method; type: functional; settings: NBRC8800, 24 h
Naganishia albida [11] = assay: Antimicrobial activity against Cryptococcus albidus NBRC0378 after 3-5 days by broth dilution method; settings: NBRC0378, 3-5 days
Aspergillus fumigatus [12] = assay: Antimicrobial activity against Aspergillus fumigatus NBRC4400 after 3-5 days by broth dilution method; settings: NBRC4400, 3-5 days
Paecilomyces variotii [13] = assay: Antimicrobial activity against Paecilomyces variotii NBRC4855 after 3-5 days by broth dilution method; settings: NBRC4855, 3-5 days
Saccharomyces cerevisiae [14] = assay: Antimicrobial activity against Saccharomyces cerevisiae NBRC10114 after 3-5 days by broth dilution method; settings: NBRC10114, 3-5 days
Saccharomyces cerevisiae [15] = assay: Antimicrobial activity against Saccharomyces cerevisiae NBRC10114 after 24 hrs by broth dilution method; type: functional; settings: NBRC10114, 24 h
Candida albicans [16] = assay: Antimicrobial activity against Candida albicans NBRC1060 after 3-5 days by broth dilution method; settings: NBRC1060, 3-5 days
Penicillium expansum [17] = assay: Antimicrobial activity against Penicillium expansum NBRC8800 after 3-5 days by broth dilution method; settings: NBRC8800, 3-5 days
[18] = Antiproliferative activity against human skin fibroblast after 72 hrs by trypan blue exclusion assay; type: cell-based; method in brief: as §1
Hepatocyte = assay: Antiproliferative activity against human hepatocytes after 72 hrs by trypan blue exclusion assay; type: cell-based; method in brief: as §1
[19] = Anticancer activity against DMBA/TPA-induced skin cancer in mouse assessed as incidence of papilloma at 85 nmol administered before TPA challenge measured after 10 weeks; type: functional
Method in brief: (§4)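 Mouse two-stage skin model: DMBA 390 nmol in 0.1 mL acetone applied topically by pipet. One week later, the same skin site was painted with test compound (85 nmol in acetone) or acetone alone, 60 min before TPA (1.7 nmol). Tumor response was scored as the average number of papillomas per mouse and the percentage of mice bearing papillomas.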

[20] = Anticancer activity against DMBA/TPA-induced skin cancer in mouse assessed as incidence of papilloma at 85 nmol administered before TPA challenge measured after 15 weeks; type: functional; method in brief: as §4
[21] = Anticancer activity against DMBA/TPA-induced skin cancer in mouse assessed as incidence of papilloma at 85 nmol administered before TPA challenge measured after 20 weeks; type: functional; method in brief: as §4
[22] = Anticancer activity against DMBA/TPA-induced skin cancer in mouse assessed as number of papillomas per mouse at 85 nmol administered before TPA challenge measured after 20 weeks; type: functional; method in brief: as §4
Naganishia albida [23] = assay: Antimicrobial activity against Cryptococcus albidus NBRC0378 after 24 hrs by broth dilution method; type: functional; settings: NBRC0378, 24 h
Aspergillus fumigatus [24] = assay: Antimicrobial activity against Aspergillus fumigatus NBRC4400 after 24 hrs by broth dilution method; type: functional; settings: NBRC4400, 24 h
Paecilomyces variotii [25] = assay: Antimicrobial activity against Paecilomyces variotii NBRC4855 after 24 hrs by broth dilution method; type: functional; settings: NBRC4855, 24 h

Compound | pIC50 (PC-3) | pIC50 (A549) | pIC50 (MCF7) | pEC50 [1] | pEC50 [2] | EA induction relative to TPA control (Raji [3]) [%] | Activity (Raji [4]) [%] | Activity (Raji [5]) [%] | Activity (Raji [6]) [%] | IC50 [7] [mol ratio/32 pmol TPA] | viability at 48 h, 1000 molar ratio [8] [%] | MIC (Bacillus subtilis) [µg/mL] | MIC (Staphylococcus aureus) [µg/mL] | MIC (Bacillus mycoides) [µg/mL] | MIC (Escherichia coli) [µg/mL] | MIC (Pseudomonas aeruginosa) [µg/mL] | MIC (Salmonella enteritidis) [µg/mL] | MIC (Naganishia albida [11]) [µg/mL] | MIC (Aspergillus fumigatus [12]) [µg/mL] | MIC (Paecilomyces variotii [13]) [µg/mL] | other results
CC(=O)c1cc2c(o1)C(=O)c1c(O)cccc1C2=O | 5.52 | 5.37 | 5.58 | 4.84 | 4.93 | 0 | 8.3 | 27.5 | 60.3 | 40.1 | 70 |  |  |  |  |  |  |  |  |  | 
CC(=O)c1cc2c(o1)C(=O)c1cccc(O)c1C2=O | 6.08 | 5.70 | 6.11 | 5.11 | 5.11 | 0 | 7.1 | 23.7 | 56 | 37.2 | 60 | 1.56 (≈ 6.09 µM) | 1.56 (≈ 6.09 µM) | 0.78 (≈ 3.04 µM) | > 100 | > 100 | > 100 | 1.56 (≈ 6.09 µM) | 100 (≈ 390 µM) | 100 (≈ 390 µM) | MIC (Candida albicans [9]): > 100 µg/mL; MIC (Penicillium expansum [10]): 50 µg/mL (≈ 195 µM); MIC (Saccharomyces cerevisiae [14]): 1.56 µg/mL (≈ 6.09 µM)
C[C@@H](O)c1cc2c(o1)C(=O)c1c(O)cccc1C2=O |  |  |  |  |  | 4.2 | 20.4 | 52.5 | 76.3 | 201 | 60 | 1.56 (≈ 6.04 µM) | 6.25 (≈ 24.2 µM) | 1.56 (≈ 6.04 µM) | > 100 | > 100 | > 100 | 1.56 (≈ 6.04 µM) | 25 (≈ 96.8 µM) | 50 (≈ 194 µM) | MIC (Candida albicans [9]): 25 µg/mL (≈ 96.8 µM); MIC (Saccharomyces cerevisiae [15]): 3.13 µg/mL (≈ 12.1 µM); MIC (Penicillium expansum [10]): 50 µg/mL (≈ 194 µM)
CC1(C)CCC2=C(O1)c1ccccc1C(=O)C2=O [LAPACHONE] | 5.95 | 5.38 | 5.00 |  |  | 4.7 | 21.7 | 50.4 | 73.1 | 210 | 50 |  |  |  |  |  |  |  |  |  | 
C[C@H](O)c1cc2c(o1)C(=O)c1c(O)cccc1C2=O | 5.80 | 5.37 | 5.58 | 4.84 | 4.84 | 7.4 | 26.5 | 58.2 | 80.5 | 271 | 60 | 1.56 (≈ 6.04 µM) | 6.25 (≈ 24.2 µM) | 1.56 (≈ 6.04 µM) | > 100 | > 100 | > 100 | 1.56 (≈ 6.04 µM) | 25 (≈ 96.8 µM) | 50 (≈ 194 µM) | MIC (Saccharomyces cerevisiae [15]): 3.13 µg/mL (≈ 12.1 µM); MIC (Candida albicans [16]): 25 µg/mL (≈ 96.8 µM); MIC (Penicillium expansum [17]): 50 µg/mL (≈ 194 µM)
C[C@H](O)c1cc2c(o1)C(=O)c1cccc(O)c1C2=O |  | 6.11 | 6.29 | 5.26 | 5.47 | 0 | 4.4 | 16.9 | 50 | 33.2 | 60 | 0.78 (≈ 3.02 µM) | 3.13 (≈ 12.1 µM) | 0.78 (≈ 3.02 µM) | > 100 | > 100 | > 100 |  |  |  | pEC50 [18]: 4.95; pEC50 (Hepatocyte): 4.95; Activity [19]: 7%; Activity [20]: 47%; Activity [21]: 67%; Activity [22]: 3.9; MIC (Naganishia albida [23]): 1.56 µg/mL (≈ 6.04 µM); MIC (Aspergillus fumigatus [24]): 12.5 µg/mL (≈ 48.4 µM); MIC (Paecilomyces variotii [25]): 25 µg/mL (≈ 96.8 µM); MIC (Candida albicans [16]): 25 µg/mL (≈ 96.8 µM); MIC (Penicillium expansum [17]): 25 µg/mL (≈ 96.8 µM); MIC (Saccharomyces cerevisiae [14]): 3.13 µg/mL (≈ 12.1 µM)
